We go through three compounds from ChEMBL document CHEMBL3259629, “Discovery and optimization of piperidyl-1,2,3-triazole ureas as potent, selective, and in vivo-active inhibitors of α/β-hydrolase domain containing 6 (ABHD6)” (J Med Chem, 2013).

Bounds are passed on as bounds.

For test [1], the target named is T1, Lysosomal protective protein (Mus musculus) (UniProt P16675).
T1 sequence (whole entry): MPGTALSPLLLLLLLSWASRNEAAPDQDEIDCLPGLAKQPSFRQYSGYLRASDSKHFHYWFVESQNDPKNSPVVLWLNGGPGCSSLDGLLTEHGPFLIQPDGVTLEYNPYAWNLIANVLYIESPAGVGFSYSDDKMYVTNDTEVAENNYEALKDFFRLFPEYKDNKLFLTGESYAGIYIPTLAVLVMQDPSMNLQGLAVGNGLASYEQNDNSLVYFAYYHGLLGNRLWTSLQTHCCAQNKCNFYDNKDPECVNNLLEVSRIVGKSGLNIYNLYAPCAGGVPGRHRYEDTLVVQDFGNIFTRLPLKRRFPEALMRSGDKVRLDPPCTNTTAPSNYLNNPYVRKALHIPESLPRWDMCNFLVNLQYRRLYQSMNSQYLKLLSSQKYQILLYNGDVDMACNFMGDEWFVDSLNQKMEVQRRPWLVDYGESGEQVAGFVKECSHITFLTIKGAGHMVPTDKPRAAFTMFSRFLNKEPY
The following applies: Neuro2a, 3 nM.

The target in test [2] is T2, Platelet-activating factor acetylhydrolase IB subunit alpha2 (Mus musculus) (UniProt Q61206).
T2 sequence (whole entry): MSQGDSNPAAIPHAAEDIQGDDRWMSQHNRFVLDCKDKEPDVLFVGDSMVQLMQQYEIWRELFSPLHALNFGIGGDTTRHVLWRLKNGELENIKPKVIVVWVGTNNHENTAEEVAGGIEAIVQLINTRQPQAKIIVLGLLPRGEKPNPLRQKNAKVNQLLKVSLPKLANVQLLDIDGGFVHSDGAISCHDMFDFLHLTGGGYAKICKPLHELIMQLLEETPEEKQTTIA
The following applies: Neuro2a, 3 nM.

In test [3] the target is T3, Phosphatidylserine lipase ABHD16A (Mus musculus) (UniProt Q9Z1Q2).
T3 sequence (whole entry): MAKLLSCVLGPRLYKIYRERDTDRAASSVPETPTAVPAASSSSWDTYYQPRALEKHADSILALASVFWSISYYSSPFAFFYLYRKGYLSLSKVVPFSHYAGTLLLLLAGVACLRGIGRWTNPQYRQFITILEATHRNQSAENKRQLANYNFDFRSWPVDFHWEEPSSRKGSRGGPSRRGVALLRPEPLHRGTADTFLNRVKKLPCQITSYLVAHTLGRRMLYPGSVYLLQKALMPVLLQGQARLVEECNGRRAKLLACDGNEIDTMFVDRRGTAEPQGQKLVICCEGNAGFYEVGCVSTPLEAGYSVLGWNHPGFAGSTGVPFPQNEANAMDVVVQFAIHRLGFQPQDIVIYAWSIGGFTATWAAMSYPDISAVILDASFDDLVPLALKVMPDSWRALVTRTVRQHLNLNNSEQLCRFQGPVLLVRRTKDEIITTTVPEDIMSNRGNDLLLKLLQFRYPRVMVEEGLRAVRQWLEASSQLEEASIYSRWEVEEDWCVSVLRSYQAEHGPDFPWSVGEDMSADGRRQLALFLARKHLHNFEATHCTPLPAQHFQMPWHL
The following applies: Neuro2a, 3 nM.

The target in test [4] is Fatty acid synthase (Mus musculus) (UniProt P19096). The conditions noted are these: Neuro2a, 3 nM.
Fatty acid synthase (Mus musculus), sequence (P19096 whole entry): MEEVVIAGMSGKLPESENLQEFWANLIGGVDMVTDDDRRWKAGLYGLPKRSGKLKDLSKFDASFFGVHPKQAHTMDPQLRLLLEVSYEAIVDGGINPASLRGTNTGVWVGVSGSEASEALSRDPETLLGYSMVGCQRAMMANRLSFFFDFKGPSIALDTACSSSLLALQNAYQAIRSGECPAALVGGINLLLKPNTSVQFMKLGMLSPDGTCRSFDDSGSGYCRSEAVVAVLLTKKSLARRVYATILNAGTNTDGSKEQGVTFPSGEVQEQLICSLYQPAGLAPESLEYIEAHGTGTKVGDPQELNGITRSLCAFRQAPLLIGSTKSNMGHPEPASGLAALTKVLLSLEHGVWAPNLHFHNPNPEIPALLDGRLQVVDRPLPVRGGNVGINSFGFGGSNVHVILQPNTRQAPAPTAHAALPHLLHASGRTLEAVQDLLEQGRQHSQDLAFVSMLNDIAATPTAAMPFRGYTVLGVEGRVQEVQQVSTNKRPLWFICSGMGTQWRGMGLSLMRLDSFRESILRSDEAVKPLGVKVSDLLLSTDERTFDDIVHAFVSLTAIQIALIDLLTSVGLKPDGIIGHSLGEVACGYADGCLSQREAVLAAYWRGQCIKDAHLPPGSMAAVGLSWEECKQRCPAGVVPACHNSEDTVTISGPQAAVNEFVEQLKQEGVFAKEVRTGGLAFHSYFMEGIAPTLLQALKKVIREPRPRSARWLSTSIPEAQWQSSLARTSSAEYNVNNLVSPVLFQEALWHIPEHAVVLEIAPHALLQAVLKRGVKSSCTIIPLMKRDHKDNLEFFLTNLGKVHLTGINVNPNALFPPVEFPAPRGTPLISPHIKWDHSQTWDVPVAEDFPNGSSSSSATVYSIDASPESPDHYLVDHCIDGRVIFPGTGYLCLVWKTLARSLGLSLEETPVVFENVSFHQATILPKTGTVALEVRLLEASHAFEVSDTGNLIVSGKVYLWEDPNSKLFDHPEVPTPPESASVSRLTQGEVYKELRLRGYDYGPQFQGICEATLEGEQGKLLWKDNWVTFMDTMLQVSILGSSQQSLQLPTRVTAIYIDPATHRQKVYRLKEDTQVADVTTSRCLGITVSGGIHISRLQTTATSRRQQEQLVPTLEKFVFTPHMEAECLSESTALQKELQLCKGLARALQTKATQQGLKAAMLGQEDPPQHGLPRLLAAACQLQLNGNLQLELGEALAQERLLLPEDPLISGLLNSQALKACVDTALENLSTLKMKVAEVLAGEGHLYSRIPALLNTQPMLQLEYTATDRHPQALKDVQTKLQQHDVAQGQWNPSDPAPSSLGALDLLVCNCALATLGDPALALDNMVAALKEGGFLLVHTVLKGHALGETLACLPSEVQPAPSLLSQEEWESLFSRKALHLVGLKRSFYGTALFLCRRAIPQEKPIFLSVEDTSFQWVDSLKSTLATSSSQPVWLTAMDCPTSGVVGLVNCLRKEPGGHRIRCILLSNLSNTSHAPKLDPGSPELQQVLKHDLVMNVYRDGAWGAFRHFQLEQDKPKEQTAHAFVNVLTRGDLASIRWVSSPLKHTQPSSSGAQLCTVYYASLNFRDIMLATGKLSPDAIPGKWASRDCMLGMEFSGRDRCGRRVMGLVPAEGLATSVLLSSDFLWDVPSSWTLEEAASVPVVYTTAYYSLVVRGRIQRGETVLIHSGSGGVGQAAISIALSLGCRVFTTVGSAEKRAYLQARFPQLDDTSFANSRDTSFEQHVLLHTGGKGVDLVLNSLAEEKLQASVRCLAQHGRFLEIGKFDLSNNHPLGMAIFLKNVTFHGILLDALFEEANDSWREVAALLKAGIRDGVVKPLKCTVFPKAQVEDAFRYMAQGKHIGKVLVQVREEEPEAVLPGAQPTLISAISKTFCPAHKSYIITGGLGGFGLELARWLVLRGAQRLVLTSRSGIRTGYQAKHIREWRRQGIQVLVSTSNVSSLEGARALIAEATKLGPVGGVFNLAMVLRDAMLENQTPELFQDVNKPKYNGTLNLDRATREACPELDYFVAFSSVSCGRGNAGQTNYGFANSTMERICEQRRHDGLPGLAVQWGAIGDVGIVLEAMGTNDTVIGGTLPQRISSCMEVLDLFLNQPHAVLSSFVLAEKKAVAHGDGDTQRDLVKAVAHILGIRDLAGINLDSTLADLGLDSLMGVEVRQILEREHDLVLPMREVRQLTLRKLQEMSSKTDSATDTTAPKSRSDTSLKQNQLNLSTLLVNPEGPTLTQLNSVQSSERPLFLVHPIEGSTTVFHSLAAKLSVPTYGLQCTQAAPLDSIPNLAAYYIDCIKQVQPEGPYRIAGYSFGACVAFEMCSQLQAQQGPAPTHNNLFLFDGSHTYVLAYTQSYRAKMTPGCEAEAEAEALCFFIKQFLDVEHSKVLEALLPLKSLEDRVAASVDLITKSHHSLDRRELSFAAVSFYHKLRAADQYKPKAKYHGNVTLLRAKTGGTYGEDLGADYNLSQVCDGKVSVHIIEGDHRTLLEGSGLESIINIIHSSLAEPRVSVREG
The target of test [5] is T4, Protein phosphatase methylesterase 1 (Mus musculus) (UniProt Q8BVQ5).
T4 sequence (whole entry): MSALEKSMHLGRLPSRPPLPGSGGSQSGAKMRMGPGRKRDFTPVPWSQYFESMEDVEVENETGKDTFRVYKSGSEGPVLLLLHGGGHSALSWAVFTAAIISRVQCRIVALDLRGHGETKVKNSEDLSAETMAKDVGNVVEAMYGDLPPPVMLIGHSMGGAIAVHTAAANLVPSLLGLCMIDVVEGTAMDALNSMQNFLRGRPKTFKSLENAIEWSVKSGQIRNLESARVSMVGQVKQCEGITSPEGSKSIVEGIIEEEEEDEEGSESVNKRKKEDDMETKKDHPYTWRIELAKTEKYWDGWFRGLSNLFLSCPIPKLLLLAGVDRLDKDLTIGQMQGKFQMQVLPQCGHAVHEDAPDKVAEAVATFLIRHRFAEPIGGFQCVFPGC
The following applies: Neuro2a, 3 nM.

For test [6], the target named is T5, Diacylglycerol lipase-beta (Mus musculus) (UniProt Q91WC9).
T5 sequence (whole entry): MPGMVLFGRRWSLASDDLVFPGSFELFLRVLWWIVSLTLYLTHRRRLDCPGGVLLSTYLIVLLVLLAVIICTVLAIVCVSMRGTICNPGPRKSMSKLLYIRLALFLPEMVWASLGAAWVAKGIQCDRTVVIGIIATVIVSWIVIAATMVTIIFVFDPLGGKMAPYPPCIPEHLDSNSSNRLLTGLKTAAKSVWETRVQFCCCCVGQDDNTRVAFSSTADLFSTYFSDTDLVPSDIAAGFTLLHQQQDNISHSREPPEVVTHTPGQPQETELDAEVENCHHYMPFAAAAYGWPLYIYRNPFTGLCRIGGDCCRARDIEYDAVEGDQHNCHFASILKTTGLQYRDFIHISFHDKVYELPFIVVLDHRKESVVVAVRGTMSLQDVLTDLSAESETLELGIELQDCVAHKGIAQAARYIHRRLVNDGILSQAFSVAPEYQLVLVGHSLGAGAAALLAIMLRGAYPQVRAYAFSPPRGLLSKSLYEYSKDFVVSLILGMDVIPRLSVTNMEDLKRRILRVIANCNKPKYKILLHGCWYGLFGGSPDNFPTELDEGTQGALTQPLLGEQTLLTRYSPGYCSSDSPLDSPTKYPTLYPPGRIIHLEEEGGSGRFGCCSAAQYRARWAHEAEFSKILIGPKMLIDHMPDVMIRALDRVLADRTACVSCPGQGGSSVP
Description: Inhibition of FP-rhodamine-labelled recombinant mouse DAGLbeta expressed in HEK293T cells at 1 uM preincubated for 30 mins followed by FP-rhodamine labelling measured after 30 mins by gel-based competitive ABPP assay. The following applies: HEK-293T. Format: cell-based. The procedure, abridged:
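Mouse DAGLβ transiently overexpressed in HEK293T. Lysate diluted to 0.3 mg/mL in 50 mM HEPES pH 7.2, 100 mM NaCl, 5 mM CaCl₂, 0.1% Triton X-100, 10% DMSO. Compound preincubated 30 min at 37 °C, then 1 μM probe for 30 min at 37 °C, SDS-PAGE and in-gel fluorescence.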

For `O=C(N1CCCCC1c1ccccc1)n1cc(-c2ccc(-c3cccc(CO)c3)cc2)nn1` (racemic), the inhibition (as a rule, the share of the control response that was lost under treatment) is less than 50% in test [1]; less than 50% in test [2]; less than 50% in test [3]; less than 50% in test [4]; less than 50% in test [5]; 0% in test [6].

Turning to `O=C(c1cccc(-c2ccc(-c3cn(C(=O)N4CCCCC4c4ccccc4)nn3)cc2)c1)N1CCCCC1` (racemic), the inhibition is less than 50% in test [1]; less than 50% in test [2]; less than 50% in test [3]; less than 50% in test [4]; less than 50% in test [5]; 0% in test [6].

As to `O=C(O)c1cccc(-c2ccc(-c3cn(C(=O)N4CCCCC4Cc4ccccc4)nn3)cc2)c1` (racemic), the inhibition in test [1] is less than 50%; in test [2] it was less than 50%; in test [3] it was less than 50%; in test [4], less than 50%; in test [5] it was less than 50%; in test [6], 50%.
